Data on 3 compounds can be found in ChEMBL document CHEMBL1157816, “Action of a pentacyclic triterpenoid, maslinic acid, against Toxoplasma gondii” (J Nat Prod, 2010).

As a reminder, the inhibition is how much of the control response was suppressed.

Activity calls are given as the source filed them. The rule behind the calls is not given here.

Data set [1] in a line: Toxicity in african green monkey Vero cells by alamar blue assay. The conditions noted are these: chlorocebus sabaeus, read-out: LD50 (the source's name). In kind it is cell-based. The method, boiled down:
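Semiconfluent Vero cells (1 × 10^4/well; DMEM, 10% heat-inactivated FCS, 2 mM glutamine, penicillin/streptomycin) exposed to compound dilutions (3.9-500 µM series) with Alamar Blue for 24 h, 37 °C, 5% CO2. Controls are medium, AB and drug blanks, plus cells with DMSO. Percent AB reduction is read from absorbance at 570/600 nm against the DMSO control by the manufacturer's formula. LD50 reported as mean ± SEM.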
For orientation: The colour change of resazurin is a common sign of viable cells or microbes.

The test system of data set [2] is Vero. Kind of data set: Inhibition of serine protease in excreted-secreted products fraction of Toxoplasma gondii RH tachyzoites infected in african green monkey Vero cells by SDS-PAGE and zymography. In kind it is cell-based. The method, boiled down:
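Purified tachyzoites (6 × 10^7/100 µL DMEM without serum) pretreated 15 min at room temperature with compound at various concentrations. Micronemal secretion is induced at 37 °C with 200 mM ethanol, then the parasites are pelleted and secretion stopped on ice. The ESP fraction goes in nonreducing sample buffer onto 12% SDS-PAGE with 0.1% gelatin, run at 90 V, 4 °C. The gel gets 2.5% Triton X-100 for 60 min, then develops overnight at 37 °C (50 mM Tris-HCl, 10 mM CaCl2, pH 6.8). Coomassie stain.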

Data set [3] has as its system Toxoplasma gondii. The data set can be described thus: Antimicrobial activity against Toxoplasma gondii RH tachyzoites assessed as inhibition of parasite gliding motility pretreated for 15 mins. The format is functional. The method, boiled down:
(§1)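 RH-strain tachyzoites (passaged in Balb/c mice and Vero cells, filter-purified) pretreated 15 min at 37 °C with compound at 50, 25 or 10 µM; DMSO at maximum solvent level as control. Slides coated with 0.1% poly-L-lysine in PBS pH 7.2. Fixed in 4% formaldehyde/0.02% glutaraldehyde, stained with anti-SAG-1 (P30) mAb 1/50 plus FITC anti-IgG 1/100; trail number and length scored by confocal microscopy.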

For data set [4], the system named is Toxoplasma gondii. Kind of data set: Antimicrobial activity against Toxoplasma gondii RH tachyzoites assessed as inhibition of parasite invasion of african green monkey Vero cells pretreated for 1 hr before cell infection measured 48 hrs post infection. The format is functional. As to conditions: read-out: ID50 (the source's name). The method, boiled down: (§2)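 Purified RH tachyzoites (2.5 × 10^5) pretreated 1 h at 37 °C in medium with compound (250-15.6 µM) or DMSO control. They then infected semiconfluent Vero cells at 10 parasites/cell (37 °C, 5% CO2), after which medium was replaced. Slides fixed in methanol at 24 or 48 h and stained with Diff-Quick. Percentage parasitism from 500 cells per slide by light microscopy; three repeats; mean ± SEM; ID50 reported.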

The test system of data set [5] is Toxoplasma gondii. Kind of data set: Antimicrobial activity against Toxoplasma gondii RH tachyzoites assessed as inhibition of parasite gliding motility at 50 uM pretreated for 15 mins. The format is functional. In a few lines: as §1
Data set [6] has as its system Toxoplasma gondii. Kind of data set: Antimicrobial activity against Toxoplasma gondii RH tachyzoites assessed as inhibition of parasite gliding motility at 10 uM pretreated for 15 mins. In kind it is functional. The method, boiled down:
as §1

In data set [7] the test system is Vero. Kind of data set: Inhibition of serine protease in excreted-secreted products fraction of […] secretion proteins of Toxoplasma gondii RH tachyzoites infected in african green monkey Vero cells by SDS-PAGE and zymography. In kind it is cell-based. In a few lines: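 Tachyzoites (6 × 10^7 in 100 µL serum-free DMEM) pretreated 15 min at room temperature with compound at various concentrations. Micronemal secretion induced at 37 °C with 200 mM ethanol and stopped on ice after centrifugation. The ESP fraction was run in nonreducing 12% SDS-PAGE containing 0.1% gelatin at 90 V, 4 °C. Gel washed in 2.5% Triton X-100, developed overnight at 37 °C in Tris/CaCl2 pH 6.8 and Coomassie-stained; cleared bands read as activity.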

Data set [8] relates to Toxoplasma gondii. Kind of data set: Antimicrobial activity against Toxoplasma gondii RH tachyzoites assessed as inhibition of parasite gliding motility at 25 uM pretreated for 15 mins. In kind it is functional. The method, boiled down: as §1
Data set [9] has as its system Toxoplasma gondii. Kind of data set: Cytopathic effect against Toxoplasma gondii RH extracellular tachyzoites infected in african green monkey Vero cells assessed as induction of morphological changes at 25 uM after 4 hrs by electron microscopy. The format is functional, organism-based. In a few lines:
(§3)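 Purified extracellular tachyzoites exposed to 25 µM compound for 4 or 8 h. Fixed in 2.5% glutaraldehyde in cacodylate buffer, postfixed 30 min in 1% buffered OsO4, dehydrated and embedded in Spurr resin. Ultrathin sections stained with 8% uranyl acetate then 0.2% lead citrate and examined by transmission electron microscopy.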

For data set [10], the system named is Toxoplasma gondii. Kind of data set: Antimicrobial activity against Toxoplasma gondii RH tachyzoites assessed as inhibition of parasite invasion of african green monkey Vero cells pretreated for 1 hr before cell infection measured 24 hrs post infection. The format is functional. The conditions noted are these: read-out: ID50 (the source's name). In a few lines:
as §2

Data set [11] concerns Toxoplasma gondii. Kind of data set: Cytopathic effect against Toxoplasma gondii RH extracellular tachyzoites infected in african green monkey Vero cells assessed as induction of morphological changes at 25 uM after 8 hrs by electron microscopy. In kind it is functional, organism-based. The method, boiled down:
as §3

In data set [12] the test system is Toxoplasma gondii. Kind of data set: Antimicrobial activity against Toxoplasma gondii RH tachyzoites assessed as inhibition of parasite invasion of african green monkey Vero cells pretreated for 1 hr before cell infection measured 24 to 48 hrs post infection. The format is functional. In a few lines:
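RH tachyzoites (mouse ascites, passaged in Vero cells, needle- and 5 µm filter-purified), 2.5 × 10^5 pretreated 1 h at 37 °C in medium with compound (250-15.6 µM) or DMSO control. They then infect semiconfluent Vero cells at 10 parasites/cell, 37 °C, 5% CO2. Medium is replaced. Slides are methanol-fixed and Diff-Quick stained at 24 and 48 h. Percent parasitised is scored by light microscopy in 500 cells/slide, three repeats, mean ± SEM, giving ID50.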

In data set [13] the test system is Toxoplasma gondii. The data set can be described thus: Cytopathic effect against Toxoplasma gondii RH intracellular tachyzoites infected in african green monkey Vero cells assessed as induction of morphological changes at 25 uM by electron microscopy. In kind it is functional, organism-based. In a few lines:
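Vero cultures infected 24 h, then treated with 25 µM compound for 8 h. Fixed in 2.5% glutaraldehyde in cacodylate buffer, scraped, postfixed 30 min in 1% OsO4 and embedded in Spurr resin. Sections stained with uranyl acetate and lead citrate and viewed by TEM.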
On the technique in general: Protection from cytopathic effect is a common read-out in antiviral testing.

For `NCCc1ccc(S(=O)(=O)F)cc1`, the CC50 in data set [1] was 36.9 µM.

Consider `CC1(C)CC[C@]2(C(=O)O)CC[C@]3(C)C(=CC[C@@H]4[C@@]5(C)C[C@@H](O)[C@H](O)C(C)(C)[C@@H]5CC[C@]43C)[C@@H]2C1` [MASLINIC ACID], for which the inhibition entry in [2], in [3] and in [12] was “Dose-dependent effect” each time. Besides, the “inhibition (INH)” value in data set [3] is listed as 100%. The results for the IC50 in data set [4] and in [10] were 8 µM and 46 µM, respectively. Further, the inhibition at 50 µM in [5] was at least 100%. In data set [6], the inhibition at 10 µM came out at 58.8%. The inhibition entry in data set [7], in [9], in data set [11] and in data set [13] was “Active” in each case. In data set [8], the inhibition at 25 µM was determined as 59.7%. Besides, the CC50 in data set [1] stood at 237 µM.

Consider `O=S(=O)(F)Cc1ccccc1` [PHENYLMETHYLSULFONYLFLUORIDE], for which the inhibition result in [2] is “Dose-dependent effect”. For the same compound, the CC50 in data set [1] was 133 µM.
